Published values of several laboratories.
Lines come from different studies, so protocols differ.
Effect on: microbial growth

SMILES | organism | method | strain | time | MIC
CC1(C)S[C@@H]2[C@H](NC(=O)[C@H](N)c3ccccc3)C(=O)N2[C@H]1C(=O)O | Acinetobacter baumannii | broth dilution | ATCC19606 |  | > 64 µg/mL
CCCCCCC#Cc1cncc(-c2nnc(SCc3ccc([N+](=O)[O-])cc3)n2CCCN)c1 | Acinetobacter baumannii | broth dilution | ATCC17978 |  | 64 µg/mL
O=c1oc2c(O)c(O)cc3c(=O)oc4c(O)c(O)cc1c4c23 | Streptococcus gordonii | broth dilution |  | 24 h | 100 µg/mL
CCCCCCCCCCCC[N+](C)(C)Cc1ccccc1 | Acinetobacter baumannii |  | ATCC17978 |  | 63 µM
CNC(C)C1CCC(N)C(OC2C(N)CC(N)C(OC3OCC(C)(O)C(NC)C3O)C2O)O1 (stereo not shown) | Proteus mirabilis | broth dilution |  |  | 2 µg/mL
CCCCCCC#Cc1cncc(-c2nnc(SCc3cc(C(F)(F)F)cc(C(F)(F)F)c3)n2CCCN)c1 | Acinetobacter baumannii | broth dilution | ATCC17978 |  | 32 µg/mL
C[C@@H]1O[C@@H](OC[C@H]2O[C@@H](Oc3c(-c4ccc(O)c(O)c4)oc4cc(O)cc(O)c4c3=O)[C@H](O)[C@@H](O)[C@@H]2O)[C@H](O)[C@H](O)[C@H]1O | Streptococcus gordonii | broth dilution |  | 24 h | 200 µg/mL
CC[C@H]1OC(=O)[C@H](C)[C@@H](O[C@H]2C[C@@](C)(OC)[C@@H](O)[C@H](C)O2)[C@H](C)[C@@H](O[C@@H]2O[C@H](C)C[C@H](N(C)C)[C@H]2O)[C@](C)(O)C[C@@H](C)CN(C)[C@H](C)[C@@H](O)[C@]1(C)O | Acinetobacter baumannii | broth dilution | ATCCBAA1605 |  | 16 µg/mL
O=C1O[C@H]2[C@@H]3OC(=O)c4cc(O)c(O)c(O)c4-c4c(O)c(O)c5oc(=O)c6c(c(O)c(O)c7oc(=O)c4c5c76)-c4c(cc(O)c(O)c4O)C(=O)OC[C@H]3OC(O)[C@@H]2OC(=O)c2cc(O)c(O)c(O)c2-c2c1cc(O)c(O)c2O (mixture of isomers) | Streptococcus gordonii | broth dilution |  | 24 h | 100 µg/mL
CC1(C)S[C@@H]2[C@H](NC(=O)[C@H](N)c3ccc(O)cc3)C(=O)N2[C@H]1C(=O)O | Acinetobacter baumannii | broth dilution | ATCCBAA1605 |  | > 64 µg/mL
